In ChEMBL document CHEMBL2331353, “Synthesis and biological evaluation of some novel resveratrol amide derivatives as potential anti-tumor agents” (Eur J Med Chem, 2013):

Experiments:
[1] = tested on: MCF7; assay: Antitumor activity against human MCF7 cells assessed as inhibition of cell proliferation after 48 hrs by MTT assay; format: functional, cell-based; settings: MCF7, 48 h
In short: (§1)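 Cells grown to log phase in RPMI 1640 with 10% FBS, seeded at 2×10^4 cells/mL and preincubated 24 h at 37 °C, 5% CO2. Compounds at preset concentrations added (6 wells), celecoxib as positive reference, 48 h exposure. MTT (2.5 mg/mL in PBS) for 4 h, then SDS/isobutanol/HCl extraction overnight at 37 °C. OD read at 570 nm. Triplicate wells per concentration, at least three independent runs.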

[2] = molecular target: Prostaglandin G/H synthase 1 (Homo sapiens, UniProt P23219); assay: Inhibition of COX-1 (unknown origin) by chemiluminescence assay
[3] = tested on: B16-F10; assay: Antitumor activity against mouse B16F10 cells assessed as inhibition of cell proliferation after 48 hrs by MTT assay; format: functional, cell-based; settings: B16-F10, 48 h; in short: as §1
[4] = molecular target: T1, Prostaglandin G/H synthase 2 (Homo sapiens, UniProt P35354); assay: Inhibition of COX-2 (unknown origin) by chemiluminescence assay
T1 sequence (P35354 whole entry): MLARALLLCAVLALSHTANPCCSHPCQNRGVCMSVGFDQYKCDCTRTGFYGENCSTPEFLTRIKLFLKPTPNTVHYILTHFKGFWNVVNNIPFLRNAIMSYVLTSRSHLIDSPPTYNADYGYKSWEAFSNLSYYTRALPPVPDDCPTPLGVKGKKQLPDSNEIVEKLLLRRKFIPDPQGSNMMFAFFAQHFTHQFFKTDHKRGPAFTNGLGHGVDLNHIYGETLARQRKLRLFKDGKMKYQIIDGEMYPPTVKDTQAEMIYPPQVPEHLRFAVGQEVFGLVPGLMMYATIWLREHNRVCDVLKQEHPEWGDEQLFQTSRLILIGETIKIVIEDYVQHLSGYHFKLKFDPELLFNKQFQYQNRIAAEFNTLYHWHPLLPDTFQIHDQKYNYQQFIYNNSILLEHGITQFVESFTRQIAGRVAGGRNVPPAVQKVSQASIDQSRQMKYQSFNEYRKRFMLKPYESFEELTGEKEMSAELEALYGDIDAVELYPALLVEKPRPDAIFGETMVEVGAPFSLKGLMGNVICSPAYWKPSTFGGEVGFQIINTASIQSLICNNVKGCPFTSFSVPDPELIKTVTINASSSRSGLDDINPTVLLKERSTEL

[5] = molecular target: T2, Prostaglandin G/H synthase 2 (Mus musculus, UniProt Q05769); assay: Inhibition of COX-2 in mouse RAW264.7 cells assessed as decrease in LPS-induced PGE2 production; format: cell-based
T2 sequence (Q05769 whole entry): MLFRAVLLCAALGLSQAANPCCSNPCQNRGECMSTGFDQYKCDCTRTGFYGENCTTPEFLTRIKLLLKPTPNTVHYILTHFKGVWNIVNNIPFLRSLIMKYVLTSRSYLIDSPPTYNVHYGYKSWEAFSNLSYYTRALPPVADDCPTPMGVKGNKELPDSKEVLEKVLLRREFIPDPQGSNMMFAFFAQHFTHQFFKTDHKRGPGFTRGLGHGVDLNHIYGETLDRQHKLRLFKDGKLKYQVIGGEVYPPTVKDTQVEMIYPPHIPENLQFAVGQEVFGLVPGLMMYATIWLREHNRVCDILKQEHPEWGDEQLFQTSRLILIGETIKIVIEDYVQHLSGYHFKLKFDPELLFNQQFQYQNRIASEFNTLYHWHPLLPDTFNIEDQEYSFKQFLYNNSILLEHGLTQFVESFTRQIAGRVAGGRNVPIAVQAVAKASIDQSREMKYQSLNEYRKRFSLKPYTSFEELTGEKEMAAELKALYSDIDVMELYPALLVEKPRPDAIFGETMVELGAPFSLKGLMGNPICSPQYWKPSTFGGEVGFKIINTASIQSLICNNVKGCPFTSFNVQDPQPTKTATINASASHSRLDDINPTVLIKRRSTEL

[6] = tested on: A549; assay: Antitumor activity against human A549 cells assessed as inhibition of cell proliferation after 48 hrs by MTT assay; format: functional, cell-based; settings: A549, 48 h; in short: as §1

Chain of Prostaglandin G/H synthase 1 (P23219 whole entry): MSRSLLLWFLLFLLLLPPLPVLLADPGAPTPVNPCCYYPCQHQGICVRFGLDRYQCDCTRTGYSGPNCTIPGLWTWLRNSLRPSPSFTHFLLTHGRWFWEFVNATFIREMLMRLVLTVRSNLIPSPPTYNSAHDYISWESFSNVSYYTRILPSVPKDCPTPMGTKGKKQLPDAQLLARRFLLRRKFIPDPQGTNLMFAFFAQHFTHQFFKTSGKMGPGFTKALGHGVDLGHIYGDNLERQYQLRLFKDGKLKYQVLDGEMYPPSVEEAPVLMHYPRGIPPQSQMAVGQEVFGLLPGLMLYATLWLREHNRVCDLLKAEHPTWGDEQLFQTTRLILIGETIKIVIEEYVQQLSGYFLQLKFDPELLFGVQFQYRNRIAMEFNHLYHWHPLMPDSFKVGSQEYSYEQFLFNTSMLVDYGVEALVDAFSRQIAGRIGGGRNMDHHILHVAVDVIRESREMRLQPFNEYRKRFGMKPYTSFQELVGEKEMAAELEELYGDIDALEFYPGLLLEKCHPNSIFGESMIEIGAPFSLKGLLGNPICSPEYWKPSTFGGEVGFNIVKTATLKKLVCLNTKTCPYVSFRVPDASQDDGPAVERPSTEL

Compound	IC50 [1]	IC50 [2]	IC50 [3]	IC50 [4]	IC50 [5]	IC50 [6]
CCN(CC)C(=O)/C=C/c1c(/C=C/c2ccc(OC)cc2)cc(OC)cc1OC	6.55 µM	> 50 µM	3.98 µM	4.67 µM	2.15 µM	3.35 µM
Cc1ccc(-c2cc(C(F)(F)F)nn2-c2ccc(S(N)(=O)=O)cc2)cc1 [CELECOXIB]						15.6 µM
COc1ccc(/C=C/c2cc(OC)cc(OC)c2/C=C/C(=O)NCCCN2CCOCC2)cc1	4.15 µM	> 50 µM	6.83 µM	8.92 µM	3.68 µM	4.22 µM
COc1ccc(/C=C/c2cc(OC)cc(OC)c2/C=C/C(=O)N(CC(C)C)CC(C)C)cc1	2.39 µM	> 50 µM	4.85 µM	6.84 µM	2.56 µM	3.35 µM
C=CCN(CC=C)C(=O)/C=C/c1c(/C=C/c2ccc(OC)cc2)cc(OC)cc1OC	3.22 µM	35 µM	8.18 µM	8.01 µM	3.28 µM	5.89 µM
COc1ccc(/C=C/c2cc(OC)cc(OC)c2/C=C/C(=O)NC(C)(C)C)cc1	13.6 µM	> 50 µM	7.98 µM	11.1 µM	5.29 µM	8.67 µM
COc1ccc(/C=C/c2cc(OC)cc(OC)c2/C=C/C(=O)Nc2cc(OC)c(OC)c(OC)c2)cc1	7.01 µM	> 50 µM	8.15 µM	6.66 µM	2.1 µM	5.14 µM
CCCCN(CCCC)C(=O)/C=C/c1c(/C=C/c2ccc(OC)cc2)cc(OC)cc1OC	3.99 µM	> 50 µM	9.03 µM	10.1 µM	4.12 µM	6.16 µM
COc1ccc(/C=C/c2cc(OC)cc(OC)c2/C=C/C(=O)NCc2ccco2)cc1	5.42 µM	29.1 µM	10.1 µM	9.67 µM	3.15 µM	6.42 µM
CCCCCCN(CCCCCC)C(=O)/C=C/c1c(/C=C/c2ccc(OC)cc2)cc(OC)cc1OC	4.03 µM	> 50 µM	8.02 µM	9.08 µM	3.1 µM	5.34 µM
CCCCCCNC(=O)/C=C/c1c(/C=C/c2ccc(OC)cc2)cc(OC)cc1OC	5.53 µM	34.7 µM	7.18 µM	8.99 µM	5.01 µM	6.23 µM
CCCN(CCC)C(=O)/C=C/c1c(/C=C/c2ccc(OC)cc2)cc(OC)cc1OC	2 µM	45.9 µM	5.98 µM	8.06 µM	3.88 µM	5.58 µM
COc1ccc(/C=C/c2cc(OC)cc(OC)c2/C=C/C(=O)NCC(C)C)cc1	5.29 µM	> 50 µM	12.7 µM	15.1 µM	6.12 µM	10.4 µM
COc1ccc(/C=C/c2cc(OC)cc(OC)c2/C=C/C(=O)NCCCCl)cc1	1.98 µM	38.4 µM	2.78 µM	1.27 µM	0.39 µM	1.98 µM
CCCCCCCCNC(=O)/C=C/c1c(/C=C/c2ccc(OC)cc2)cc(OC)cc1OC	4.28 µM	> 50 µM	8.06 µM	20.1 µM	13.8 µM	8.66 µM

Second part, the molecule after the results:

IC50 [1]	IC50 [2]	IC50 [3]	IC50 [4]	IC50 [5]	IC50 [6]	Compound
1.57 µM	45.1 µM	3.26 µM	1.98 µM	0.58 µM	2.27 µM	COc1ccc(/C=C/c2cc(OC)cc(OC)c2/C=C/C(=O)N2CC(C)CC(C)C2)cc1 (centres undefined)
4.95 µM	40.6 µM	4.69 µM	1.45 µM	0.46 µM	2.08 µM	COc1ccc(/C=C/c2cc(OC)cc(OC)c2/C=C/C(=O)N2CCC(Cl)CC2)cc1
6.45 µM	> 50 µM	7.76 µM	10.3 µM	8.09 µM	7.2 µM	COc1ccc(/C=C/c2cc(OC)cc(OC)c2/C=C/C(=O)N2CCC(C)CC2)cc1
5.61 µM	> 50 µM	9.08 µM	6.75 µM	2.08 µM	5.17 µM	CCCNC(=O)/C=C/c1c(/C=C/c2ccc(OC)cc2)cc(OC)cc1OC
3.31 µM	> 50 µM	3.08 µM	1.88 µM	0.85 µM	2.32 µM	COc1ccc(/C=C/c2cc(OC)cc(OC)c2/C=C/C(=O)N2CCOCC2)cc1
3.94 µM	> 50 µM	10.2 µM	13 µM	7.05 µM	8.81 µM	COc1ccc(/C=C/c2cc(OC)cc(OC)c2/C=C/C(=O)NC2CC2)cc1
4.23 µM	> 50 µM	9.18 µM	8.57 µM	3.55 µM	6.69 µM	COc1ccc(/C=C/c2cc(OC)cc(OC)c2/C=C/C(=O)N2CCC(c3ccccc3)CC2)cc1
4.2 µM	> 50 µM	9.28 µM	8.87 µM	3.76 µM	6.35 µM	COc1ccc(/C=C/c2cc(OC)cc(OC)c2/C=C/C(=O)N2CCCC2)cc1
2.56 µM	40.4 µM	4.02 µM	2.01 µM	0.72 µM	2.36 µM	COc1ccc(/C=C/c2cc(OC)cc(OC)c2/C=C/C(=O)NC(C)C)cc1
2.3 µM	32.3 µM	3.45 µM	1.36 µM	0.45 µM	2 µM	COc1ccc(/C=C/c2cc(OC)cc(OC)c2/C=C/C(=O)NCCCl)cc1
2.29 µM	39.1 µM	5.67 µM	5.78 µM	1.62 µM	4.51 µM	COc1ccc(/C=C/c2cc(OC)cc(OC)c2/C=C/C(=O)N2CCN(C)CC2)cc1
6.86 µM	> 50 µM	5.78 µM	13 µM	4.36 µM	6 µM	COc1ccc(/C=C/c2cc(OC)cc(OC)c2/C=C/C(=O)N(C)C)cc1
2.76 µM	45.2 µM	8.1 µM	8.01 µM	3.18 µM	5.4 µM	COc1ccc(/C=C/c2cc(OC)cc(OC)c2/C=C/C(=O)N2CCSCC2)cc1
2.63 µM	> 50 µM	5.48 µM	5.09 µM	1.98 µM	3.61 µM	COc1ccc(/C=C/c2cc(OC)cc(OC)c2/C=C/C(=O)NC2CCCCC2)cc1
4.56 µM	> 50 µM	8.28 µM	9.08 µM	5.08 µM	6.93 µM	C#CCNC(=O)/C=C/c1c(/C=C/c2ccc(OC)cc2)cc(OC)cc1OC
7.06 µM	35.4 µM	6.99 µM	12.4 µM	7.06 µM	7.86 µM	CCNC(=O)/C=C/c1c(/C=C/c2ccc(OC)cc2)cc(OC)cc1OC
6.05 µM	> 50 µM	9.75 µM	23.2 µM	15.3 µM	10.6 µM	COc1ccc(/C=C/c2cc(OC)cc(OC)c2/C=C/C(=O)N2CCCCC2)cc1
11.9 µM	> 50 µM	8.25 µM	7.09 µM	3.16 µM	5.82 µM	COc1ccc(/C=C/c2cc(OC)cc(OC)c2/C=C/C(=O)N2CCCC(C)C2)cc1 (centres undefined)
4.35 µM	> 50 µM	7.66 µM	6.69 µM	2.44 µM	5.77 µM	COc1ccc(/C=C/c2cc(OC)cc(OC)c2/C=C/C(=O)N2CCCCC2C)cc1 (centres undefined)
